Measured values taken from ChEMBL document CHEMBL1136868, “Synthesis of phenylisothiourea derivatives as inhibitors of NO production in LPS activated macrophages” (Bioorg Med Chem Lett, 2009).
Active and inactive are the calls of the source. The rule behind the calls is not given here.

How the values were obtained:
RAW264.7 [1] = experiment: Antiinflammatory activity against LPS-stimulated mouse RAW264.7 cells assessed as inhibition of NO production at 20 uM after 20 hrs relative to control; assay type: functional; details: RAW264.7, 20 h
How it was run: (§1)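 RAW 264.7 cells plated at 1 × 10⁵ cells/mL in 10% FBS–DMEM and grown 24 h, then moved to 1% FBS medium. Cells were stimulated with LPS (1 µg/mL) with or without compound for 20 h. Nitrite accumulated in supernatant was read by Griess reagent (10 min, room temperature, A570). Inhibition is relative to LPS control, n = 3; IC50 given as mean ± SD of three experiments.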

RAW264.7 [2] = experiment: Antiinflammatory activity against LPS-stimulated mouse RAW264.7 cells assessed as inhibition of NO production after 20 hrs; assay type: functional, cell-based; details: RAW264.7, 20 h; how it was run: as §1
RAW264.7 [3] = experiment: Inhibition of iNOS protein expression in LPS-stimulated mouse RAW264.7 cells at 10 uM after 20 hrs by Western blot; assay type: functional, cell-based
How it was run: (§2)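 RAW 264.7 cells were exposed to compound for 20 h during LPS (1 µg/mL) activation, then washed and lysed. 20 µg lysate protein was run on 8% SDS-PAGE, blotted to PVDF and probed for iNOS and actin. iNOS band density was normalized to actin; mean ± SD of three independent densitometric analyses.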

RAW264.7 [4] = experiment: Inhibition of iNOS protein expression in LPS-stimulated mouse RAW264.7 cells at 5 uM after 20 hrs by Western blot; assay type: functional; details: RAW264.7, 20 h; how it was run: as §2
RAW264.7 [5] = experiment: Inhibition of iNOS mRNA expression in LPS-stimulated mouse RAW264.7 cells at 5 uM after 6 hrs by RT-PCR; assay type: functional, cell-based
How it was run: (§3)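 RAW 264.7 cells (1.8 × 10⁶ per 60 mm dish) were stimulated 6 h with LPS (1 µg/mL) with or without compound. Total RNA was extracted and 2 µg was reverse transcribed with random hexamers. PCR ran 25 cycles (94 °C, 55 °C, 72 °C, 30 s each), and products were resolved on 2% agarose. iNOS was normalized to β-actin; mean ± SD of three densitometric analyses.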

RAW264.7 [6] = experiment: Suppression of LPS-induced NF-kappaB p65 subunit translocation into nucleus in mouse RAW264.7 cells assessed as p65 protein level at 5 uM after 30 mins pretreated 30 mins before LPS challenge by Western blot; assay type: functional, cell-based
How it was run: (§4)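 Macrophages were pretreated with compound for 30 min, then given LPS (1 µg/mL) for a further 30 min. Nuclear extracts were immunoblotted for p65, with levels normalized to PARP as the loading control.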

RAW264.7 [7] = experiment: Suppression of LPS-induced NF-kappaB p65 subunit translocation into nucleus in mouse RAW264.7 cells assessed as p65 protein level at 10 uM after 30 mins pretreated 30 mins before LPS challenge by Western blot; assay type: functional, cell-based; how it was run: as §4
RAW264.7 [8] = experiment: Cytotoxicity against mouse RAW264.7 cells; assay type: cell-based
RAW264.7 [9] = experiment: Antiinflammatory activity against LPS-stimulated mouse RAW264.7 cells assessed as inhibition of NO production at 50 uM after 20 hrs relative to control; assay type: functional; details: RAW264.7, 20 h; how it was run: as §1
RAW264.7 [10] = experiment: Inhibition of iNOS mRNA expression in LPS-stimulated mouse RAW264.7 cells at 10 uM after 6 hrs by RT-PCR; assay type: functional, cell-based; how it was run: as §3
RAW264.7 [11] = experiment: Antiinflammatory activity against LPS-stimulated mouse RAW264.7 cells assessed as inhibition of NO production at 5 uM after 20 hrs relative to control; assay type: functional; details: RAW264.7, 20 h; how it was run: as §1
[12] = Peroxynitrite radical scavenging activity assessed as dihydrohodamine 123 product by cell free assay
How it was run: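 In a cell-free system, oxidation of dihydrorhodamine 123 by authentic peroxynitrite was monitored by fluorescence.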

SMILES | inhibition at 20 µM (RAW264.7 [1]) [%] | inhibition at 50 µM (RAW264.7 [9]) [%] | also measured
CCN/C(=N/c1ccc(OCCn2c3ccccc3c3ccccc32)cc1)SC(C)C | 48 |  | IC50 (RAW264.7 [2]): 1.3 µM; iNOS protein expression inhibition (RAW264.7 [3]): Active; inhibition at 5 µM (RAW264.7 [4]): 79%; inhibition (RAW264.7 [5]): Active; Activity (RAW264.7 [6]): Active; Activity (RAW264.7 [7]): Active; Activity (RAW264.7 [8]): Non-toxic
CCNC(=S)Nc1ccc(Cl)cc1 | < 10 | 11 | 
CS/C(N)=N\c1ccc(OCCn2c3ccccc3c3ccccc32)cc1 | 22 | 24 | 
COc1cc(/C=C/C(=O)CC(=O)/C=C/c2ccc(O)c(OC)c2)ccc1O [CURCUMIN] |  |  | inhibition (RAW264.7 [10]): Active; Activity (RAW264.7 [7]): Active; Activity (RAW264.7 [8]): Non-toxic
CCN/C(=N/c1ccc(OCCn2c3ccccc3c3ccccc32)cc1)SCc1ccccc1 | 31 | 33 | 
CCN/C(=N/c1ccc(Cl)cc1)SC(C)C | < 10 | 62 | 
CCN/C(=N/c1ccc(OCCn2c3ccccc3c3ccccc32)cc1)SCc1ccc(C(=O)OC)cc1 | 14 | 17 | 
CCNC(=S)Nc1ccc(C)cc1 | < 10 | 14 | 
CCN/C(=N/c1ccc(OCCn2c3ccccc3c3ccccc32)cc1)SCc1ccc(C(=O)O)cc1 | 90 | 100 | inhibition at 5 µM (RAW264.7 [11]): 39%; IC50 (RAW264.7 [2]): 5.3 µM; iNOS protein expression inhibition (RAW264.7 [3]): Active; Activity (RAW264.7 [7]): Active; SC50 [12]: 14 µM; Activity (RAW264.7 [8]): Non-toxic
CCN/C(=N/c1ccc(C)cc1)SC(C)C | < 10 | 14 | 
CCN/C(=N/c1ccc(-c2ccccc2)cc1)SC(C)C | 85 | 96 | inhibition at 5 µM (RAW264.7 [11]): 13%; IC50 (RAW264.7 [2]): 11.2 µM; iNOS protein expression inhibition (RAW264.7 [3]): Active; Activity (RAW264.7 [7]): Active; Activity (RAW264.7 [8]): Non-toxic
CCCc1ccc(/N=C(/NCC)SC(C)C)cc1 | < 10 | 71 | 
CCNC(=S)Nc1ccc(OCC)cc1 | < 10 | 12 | 
CCNC(=S)Nc1ccc(-c2ccccc2)cc1 | < 10 | 23 | 
CCS/C(N)=N\c1ccc(OCCn2c3ccccc3c3ccccc32)cc1 | 32 | 64 | 
CCN/C(=N/c1ccc(OCCn2c3ccccc3c3ccccc32)cc1)SCc1ccc(F)cc1 | 36 | 40 | 
CCN/C(=N/c1ccc(OCC)cc1)SC(C)C | < 10 | 22 | 
CCN/C(=N/c1ccc(OCCn2c3ccccc3c3ccccc32)cc1)SC | 99 | 100 | IC50 (RAW264.7 [2]): 2.9 µM; iNOS protein expression inhibition (RAW264.7 [3]): Active; Activity (RAW264.7 [7]): Active; Activity (RAW264.7 [8]): Non-toxic
CCCc1ccc(NC(=S)NCC)cc1 | < 10 | 23 | 
CC(C)S/C(N)=N\c1ccc(OCCn2c3ccccc3c3ccccc32)cc1 | 22 | 30 | 
CCNC(=S)Nc1ccc(O)cc1 | < 10 | 20 | 
